From ChEMBL document CHEMBL1154425, “Histatin-derived monomeric and dimeric synthetic peptides show strong bactericidal activity towards multidrug-resistant Staphylococcus aureus in vivo” (Antimicrob Agents Chemother, 2007)
Positions of bridges follow the written chain, without caps; N, C: chain ends. Residues, ends and D or L forms follow the SMILES beside them. Chains are numbered I, II in the order given.

Columns and labels:
[1] = Ratio of drug level in infected thigh muscle to contralateral noninfected thigh muscle in multidrug-resistant Staphylococcus aureus 2141 infected Swiss mouse administered as [99m]technetium-radiolabeled peptide; assay type: ADME, tissue-based; details: in vivo
How it was run: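 99mTc-labelled peptides (2 to 5 MBq) injected intravenously into infected mice. Scintigraphic imaging at intervals. Ratio = accumulation in infected thigh muscle (target) over contralateral noninfected thigh muscle (nontarget).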

Staphylococcus aureus [2] = test: Bactericidal activity against Staphylococcus aureus ATCC 25923 infected iv dosed Swiss mouse assessed per gram of infected soft tissue after 24 hrs; assay type: functional
How it was run: (§1)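 Mice infected with 0.1 ml saline containing 0.5 to 2.0 × 10^7 CFU. After 18 h, various peptide amounts given intravenously. Mice kept another 24 h, then sacrificed and viable bacteria counted. LC50 = μmol/g infected tissue cutting viable counts by 50% versus untreated mice. Means from at least three animals per peptide concentration.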

Kidney = test: Biodistribution in Swiss mouse kidney at 2 to 5 MBq, iv administered as [99m]technetium-radiolabeled peptide by scintigraphic imaging; assay type: ADME, organism-based; details: in vivo
How it was run: (§2)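 Mice carry a thigh-muscle infection from 0.1 ml saline containing 0.5 to 2.0 × 10^7 CFU S. aureus. Peptides labelled with 99mTc (2 to 5 MBq) are injected intravenously and tracked by scintigraphic imaging. Radioactivity in bladder, kidneys, spleen, liver and infected muscle is given as % of injected dose, mean ± SD.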

Staphylococcus aureus [3] = test: Bactericidal activity against multidrug-resistant Staphylococcus aureus 2141 isolate after 2 hrs; assay type: functional
How it was run: (§3)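 1 × 10^6/ml bacteria in phosphate buffer with 1% (wt/vol) tryptic soybean broth exposed to various peptide amounts, 2 h at 37°C. Viable counts on DST plates. LC50 = concentration (μM) cutting viable bacteria by 50% versus no-peptide incubations. Means from at least three independent experiments.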

Liver = test: Biodistribution in Swiss mouse liver at 2 to 5 MBq, iv administered as [99m]technetium-radiolabeled peptide by scintigraphic imaging; assay type: ADME, organism-based; details: in vivo; how it was run: as §2
Spleen = test: Biodistribution in Swiss mouse spleen at 2 to 5 MBq, iv administered as [99m]technetium-radiolabeled peptide by scintigraphic imaging; assay type: ADME, organism-based; details: in vivo; how it was run: as §2
Mus musculus = test: Metabolic stability in Swiss mouse at 2 to 5 MBq, iv administered as [99m]technetium-radiolabeled peptide by scintigraphic imaging; assay type: ADME, organism-based; details: in vivo
How it was run: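 After intravenous injection of 99mTc-labelled peptide (2 to 5 MBq) into thigh-infected mice, scintigraphic imaging follows clearance from the circulation. The value is the biological half-life in minutes, mean ± SD.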

Staphylococcus aureus [4] = test: Bactericidal activity against Staphylococcus aureus ATCC 25923 after 2 hrs; assay type: functional; details: ATCC 25923, 2 h; how it was run: as §3
Staphylococcus aureus [5] = test: Bactericidal activity against multidrug-resistant Staphylococcus aureus 2141 isolate infected iv dosed Swiss mouse assessed per gram of infected soft tissue after 24 hrs; assay type: functional; how it was run: as §1
[6] = Biodistribution in Swiss mouse urinary bladder at 2 to 5 MBq, iv administered as [99m]technetium-radiolabeled peptide by scintigraphic imaging; assay type: ADME, organism-based; details: in vivo; how it was run: as §2
[7] = Biodistribution in Staphylococcus aureus infected Swiss mouse thigh muscle at 2 to 5 MBq, iv administered as [99m]technetium-radiolabeled peptide by scintigraphic imaging; assay type: ADME, organism-based, Muscle tissue; details: in vivo; how it was run: as §2

SMILES	Ratio [1]	LC50 (Staphylococcus aureus [2]) [µmol/g]	Drug uptake (Kidney) [%ID]	LC50 (Staphylococcus aureus [3]) [µM]	Drug uptake (Liver) [%ID]	Drug uptake (Spleen) [%ID]	t1/2 (Mus musculus) [min]	LC50 (Staphylococcus aureus [4]) [µM]	LC50 (Staphylococcus aureus [5]) [µmol/g]	Drug uptake [6] [%ID]	Drug uptake [7] [%ID]
C[C@H](N)C(=O)N[C@@H](CCCCN)C(=O)N[C@@H](CCCNC(=N)N)C(=O)N[C@@H](Cc1c[nH]cn1)C(=O)N[C@@H](Cc1c[nH]cn1)C(=O)NCC(=O)N[C@@H](Cc1ccc(O)cc1)C(=O)N[C@@H](CCCCN)C(=O)N[C@@H](CCCNC(=N)N)C(=O)N[C@@H](CCCCN)C(=O)N[C@@H](Cc1ccccc1)C(=O)N[C@@H](Cc1c[nH]cn1)C(=O)O (H-AKRHHGYKRKFH-OH)	1.8	–	–	–	–	–	–	–	–	–	–
CC(C)C[C@H](NC(=O)[C@H](CC(C)C)NC(=O)[C@H](Cc1ccccc1)NC(=O)[C@H](CC(C)C)NC(=O)[C@H](CC(C)C)NC(=O)[C@@H](N)CC(C)C)C(=O)N[C@@H](CCCCN)C(=O)N[C@@H](CCCCN)C(=O)N[C@@H](CCCNC(=N)N)C(=O)N[C@@H](CCCCN)C(=O)N[C@@H](CCCCN)C(=O)N[C@@H](CCCNC(=N)N)C(=O)N[C@@H](CCCCN)C(=O)N[C@@H](Cc1ccc(O)cc1)C(=O)NCCCC[C@H](NC(=O)[C@H](Cc1ccc(O)cc1)NC(=O)[C@H](CCCCN)NC(=O)[C@H](CCCNC(=N)N)NC(=O)[C@H](CCCCN)NC(=O)[C@H](CCCCN)NC(=O)[C@H](CCCNC(=N)N)NC(=O)[C@H](CCCCN)NC(=O)[C@H](CCCCN)NC(=O)[C@H](CC(C)C)NC(=O)[C@H](CC(C)C)NC(=O)[C@H](Cc1ccccc1)NC(=O)[C@H](CC(C)C)NC(=O)[C@H](CC(C)C)NC(=O)[C@@H](N)CC(C)C)C(N)=O (I: H-LLLFLLKKRKKRKYK-NH2 / II: H-LLLFLLKKRKKRKY; amide I:15-II:C)	1.8	5	28.3	0.4	16.7	3.1	23.2	0.4	2	18.8	0.6
CC(C)C[C@H](NC(=O)[C@H](CO)NC(=O)[C@H](Cc1ccccc1)NC(=O)[C@H](CC(C)C)NC(=O)[C@H](CC(C)C)NC(=O)[C@H](CCCCN)NC(=O)[C@H](CCCCN)NC(=O)[C@H](Cc1ccccc1)NC(=O)[C@H](CC(C)C)NC(=O)[C@H](CCCNC(=N)N)NC(=O)[C@@H](N)CCCCN)C(=O)N[C@@H](CCCNC(=N)N)C(=O)N[C@@H](CCCCN)C(=O)N[C@@H](Cc1ccc(O)cc1)C(=O)O (H-KRLFKKLLFSLRKY-OH)	1.8	1	24.9	3.1	10.7	3.1	28.6	4.2	1.5	23.8	0.5
CC(C)C[C@H](NC(=O)[C@H](CC(C)C)NC(=O)[C@H](Cc1ccccc1)NC(=O)[C@H](CC(C)C)NC(=O)[C@H](CC(C)C)NC(=O)[C@@H](N)CC(C)C)C(=O)N[C@@H](CCCCN)C(=O)N[C@@H](CCCCN)C(=O)N[C@@H](CCCNC(=N)N)C(=O)N[C@@H](CCCCN)C(=O)N[C@@H](CCCCN)C(=O)N[C@@H](CCCNC(=N)N)C(=O)N[C@@H](CCCCN)C(=O)N[C@@H](Cc1ccc(O)cc1)C(=O)O (H-LLLFLLKKRKKRKY-OH)	1.8	2	26	17.3	12.8	10.8	38.8	51	3	14.6	0.9
CC(C)C[C@H](NC(=O)[C@H](CO)NC(=O)[C@H](Cc1ccccc1)NC(=O)[C@H](CC(C)C)NC(=O)[C@H](CC(C)C)NC(=O)[C@H](CCCCN)NC(=O)[C@H](CCCCN)NC(=O)[C@H](Cc1ccccc1)NC(=O)[C@H](CC(C)C)NC(=O)[C@H](CCCNC(=N)N)NC(=O)[C@@H](N)CCCCN)C(=O)N[C@@H](CCCNC(=N)N)C(=O)N[C@@H](CCCCN)C(=O)N[C@@H](Cc1ccc(O)cc1)C(=O)NCCCC[C@H](NC(=O)[C@H](Cc1ccc(O)cc1)NC(=O)[C@H](CCCCN)NC(=O)[C@H](CCCNC(=N)N)NC(=O)[C@H](CC(C)C)NC(=O)[C@H](CO)NC(=O)[C@H](Cc1ccccc1)NC(=O)[C@H](CC(C)C)NC(=O)[C@H](CC(C)C)NC(=O)[C@H](CCCCN)NC(=O)[C@H](CCCCN)NC(=O)[C@H](Cc1ccccc1)NC(=O)[C@H](CC(C)C)NC(=O)[C@H](CCCNC(=N)N)NC(=O)[C@@H](N)CCCCN)C(N)=O (I: H-KRLFKKLLFSLRKYK-NH2 / II: H-KRLFKKLLFSLRKY; amide I:15-II:C)	1.8	1	29.1	0.4	19.9	4	34	0.5	1	17	0.8
C[C@H](N)C(=O)N[C@@H](CCCCN)C(=O)N[C@@H](CCCNC(=N)N)C(=O)N[C@@H](Cc1cnc[nH]1)C(=O)N[C@@H](Cc1cnc[nH]1)C(=O)NCC(=O)N[C@@H](Cc1ccc(O)cc1)C(=O)N[C@@H](CCCCN)C(=O)N[C@@H](CCCNC(=N)N)C(=O)N[C@@H](CCCCN)C(=O)N[C@@H](Cc1ccccc1)C(=O)N[C@@H](Cc1cnc[nH]1)C(=O)O (H-AKRHHGYKRKFH-OH)	–	–	–	18.6	–	–	–	12.5	3	–	–
C[C@H](N)C(=O)N[C@@H](CCCCN)C(=O)N[C@@H](CCCNC(=N)N)C(=O)N[C@@H](Cc1cnc[nH]1)C(=O)N[C@@H](Cc1cnc[nH]1)C(=O)NCC(=O)N[C@@H](Cc1ccc(O)cc1)C(=O)N[C@@H](CCCCN)C(=O)N[C@@H](CCCNC(=N)N)C(=O)N[C@@H](CCCCN)C(=O)N[C@@H](Cc1ccccc1)C(=O)N[C@@H](Cc1cnc[nH]1)C(=O)NCCCC[C@H](NC(=O)[C@H](Cc1cnc[nH]1)NC(=O)[C@H](Cc1ccccc1)NC(=O)[C@H](CCCCN)NC(=O)[C@H](CCCNC(=N)N)NC(=O)[C@H](CCCCN)NC(=O)[C@H](Cc1ccc(O)cc1)NC(=O)CNC(=O)[C@H](Cc1cnc[nH]1)NC(=O)[C@H](Cc1cnc[nH]1)NC(=O)[C@H](CCCNC(=N)N)NC(=O)[C@H](CCCCN)NC(=O)[C@H](C)N)C(N)=O (I: H-AKRHHGYKRKFHK-NH2 / II: H-AKRHHGYKRKFH; amide I:13-II:C) [listing 1 of 2 here]	–	–	–	38.9	–	–	–	49.8	3	–	–
C[C@H](NC(=O)[C@H](Cc1cnc[nH]1)NC(=O)[C@H](CO)NC(=O)[C@@H](N)CC(=O)O)C(=O)N[C@@H](CCCCN)C(=O)N[C@@H](CCCNC(=N)N)C(=O)N[C@@H](Cc1cnc[nH]1)C(=O)N[C@@H](Cc1cnc[nH]1)C(=O)NCC(=O)N[C@@H](Cc1ccc(O)cc1)C(=O)N[C@@H](CCCCN)C(=O)N[C@@H](CCCNC(=N)N)C(=O)N[C@@H](CCCCN)C(=O)N[C@@H](Cc1ccccc1)C(=O)N[C@@H](Cc1cnc[nH]1)C(=O)N[C@@H](CCC(=O)O)C(=O)N[C@@H](CCCCN)C(=O)N[C@@H](Cc1cnc[nH]1)C(=O)N[C@@H](Cc1cnc[nH]1)C(=O)N[C@@H](CO)C(=O)N[C@@H](Cc1cnc[nH]1)C(=O)N[C@@H](CCCNC(=N)N)C(=O)NCC(=O)N[C@@H](Cc1ccc(O)cc1)C(=O)O [HISTATIN 5]	1.8	1	23.8	2.8	8.7	1.4	9.7	8.3	3.5	25.9	0.5
C[C@H](N)C(=O)N[C@@H](CCCCN)C(=O)N[C@@H](CCCNC(=N)N)C(=O)N[C@@H](Cc1cnc[nH]1)C(=O)N[C@@H](Cc1cnc[nH]1)C(=O)NCC(=O)N[C@@H](Cc1ccc(O)cc1)C(=O)N[C@@H](CCCCN)C(=O)N[C@@H](CCCNC(=N)N)C(=O)N[C@@H](CCCCN)C(=O)N[C@@H](Cc1ccccc1)C(=O)N[C@@H](Cc1cnc[nH]1)C(=O)NCCCC[C@H](NC(=O)[C@H](Cc1cnc[nH]1)NC(=O)[C@H](Cc1ccccc1)NC(=O)[C@H](CCCCN)NC(=O)[C@H](CCCNC(=N)N)NC(=O)[C@H](CCCCN)NC(=O)[C@H](Cc1ccc(O)cc1)NC(=O)CNC(=O)[C@H](Cc1cnc[nH]1)NC(=O)[C@H](Cc1cnc[nH]1)NC(=O)[C@H](CCCNC(=N)N)NC(=O)[C@H](CCCCN)NC(=O)[C@H](C)N)C(N)=O (I: H-AKRHHGYKRKFHK-NH2 / II: H-AKRHHGYKRKFH; amide I:13-II:C) [listing 2 of 2 here]	1.8	–	–	–	–	–	–	–	–	–	–
